KLF5 inhibitor = KLF5 expression inhibitors, primary screen, DLD-1 cells, luminescence | inhibition, % at 5 µM | AID 1700, 2009 | 0.23% of 290,000 active | DLD-1 KLF5 promoter-luciferase reporter;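 active = inhibition above a per-plate limit of that plate's mean compound inhibition plus 3 SD, cut at about 60% in these data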;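 also: 0% = DMSO wells and 100% = LY294002 at 200 µM; higher means less KLF5 promoter-driven luciferase light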
T cruzi inh = inhibitors of intracellular T. cruzi growth, primary screen, luminescence, NIH3T3 host cells; T. cruzi beta-gal in NIH3T3, 90 h; inhibition, % (concentration not given with the values); 1.4% of 300,000 active; AID 1885, 2009;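 active = mean inhibition across valid replicates above about 55%, limit read from the data; inconclusive = mean below that limit but half or more replicates reach it; inactive = mean below it, under half of replicates reach it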;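 also: signal also drops with host cell toxicity which is not excluded here; 0% = plate median of DMSO wells and 100% = zero luminescence signal; higher percent means less beta-gal luminescence so fewer parasites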
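Assay system: NIH/3T3 host cells with β-galactosidase reporter T. cruzi; input: 5,000 host fibroblasts per well; compound: single 50 nL compound addition per well in DMSO; timing: ≥90 h infection period, 3 h prior cell attachment; measured by: GalScreen β-gal luminescence, detergent lysis, 60 min; evaluation: percent inhibition of parasite-derived β-gal signal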
Beta apoptosis = inhibitors of cytokine-induced beta cell apoptosis, primary screen, luminescence; AID 435005, 2010; 0.8% of 300,000 active; protection from apoptosis, % (concentration not given with the values); INS-1E cytokine-induced death, ATP luminescence, 48 h; percent of positive-control rescue, neutral wells zero;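 active = Every replicate reaches about 75%, or at least half do and their mean reaches it too, limit read from the data; inconclusive = At least half of replicates reach the limit but their mean does not; inactive = Under half of replicates reach the limit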;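 also: 0% = cytokine-treated negative control wells and 100% = positive control rescue; higher means more ATP so stronger rescue from cytokine killing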
HIF activator = HIF pathway transcriptional activators, primary screen, cell-based, U2OS HRE-luciferase, luminescence | U2OS HRE-luciferase reporter; normalized: DMSO 0%, desferrioxamine 100% | activation, % at 7.5 µM (by protocol) | 0.32% of 300,000 active;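 active = mean activation of at least 10% of the iron chelator positive control signal, with at least half of replicates also reaching 10%; inconclusive = mean and replicate majority disagree about reaching 10%; inactive = mean and most replicates under 10%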
Bfl-1 A1 inh = caspase 3/7 activation in MEF A1-2A-BIM cells, primary screen, A1 inhibitor project, cell-based, luminescence, HTS; Caspase-Glo 3/7 luminescence, 3 h; percent of clofoctol response, vehicle zero; caspase activation, % (no concentration beside the values); 0.066% of 330,000 active; AID 2462, 2010;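 active = over half of replicate activation scores above 10%, or exactly half above 10 with the replicate mean above 10; inconclusive = replicate mean below 10 yet half the replicates above 10; inactive = over half of replicates below 10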
Numbers without * were called inactive; ? = inconclusive; · = no result shown; ! = not active in a repeat. The list is not random: actives were taken first. Their share in the collection is about 2.3%.

SMILES | KLF5 inhibitor | T cruzi inh | Beta apoptosis | HIF activator | Bfl-1 A1 inh
CN(C)c1nc(F)c(F)c(S(=O)(=O)c2ccccc2)c1F | -24 | 45 | 6 | 1 | 0
C/C(=N\NC(=O)c1ccc(F)cc1)c1ccccn1 | 38 | 51 | 111* | -16 | -2
COc1ccc(N(C(=O)c2cccnc2)S(=O)(=O)c2cc(OC)ccc2OC)cc1 | -16 | -11 | -2 | 0 | -1
Cc1cccc2cc(-c3ccccc3)c(-c3ccccc3)c[n+]12 | 10 | 52 | 99* | -1 | 0
O=C(Nc1ccccc1)c1ccc(-c2ccccc2)s1 | -16 | 13 | -3 | 5 | -6
Cc1ccc(C(=O)COC(=O)CNC(=O)c2ccccc2)s1 | · | · | -1 | · | -1
Cc1ccc(-n2sc3ccccc3c2=O)cc1S(=O)(=O)N1CCCCC1 | 0 | 78* | 0 | · | -2
COc1ccc(-c2cn(-c3ccc(Cl)cc3)c3[n+]2CCCCC3)cc1 | 0 | 58* | 100* | 0 | -1
COc1ccc(OC)c(Nc2nc(N)nc(CCl)n2)c1 | -5 | · | -6 | 0 | 0
CC1(c2ccc(OC(F)F)cc2)NC(=O)N(CC(=O)N2c3ccccc3NC(=O)C2(C)C)C1=O (centres undefined) | · | · | -2 | · | 0
Oc1ccc(/C=N/Nc2ccc(C(F)(F)F)cn2)cc1 | -134 | 8 | -5 | 5 | 0
O=S(=O)(Nc1ccc(-c2csc(-c3ccccc3)n2)cc1)c1ccccc1 | -26 | 33 | 4 | 0 | 1
CN(C(=O)c1ccccc1F)C(c1ccccc1)c1ccccc1 | -13 | 15 | 1 | 1 | 0
Cc1cc(NC(=O)C23CC4CC(C2)CC(n2cnc([N+](=O)[O-])n2)(C4)C3)no1 | 4 | 55* | -10 | 0 | -1
COc1cc(NC(=O)SC2=NCCS2)cc(OC)c1 | -19 | · | · | · | ·
CCNC(=O)C1CCCN1C(=O)C(CCCN=C(N)N)NC(=O)C(CC(C)C)NC(=O)C(Cc1cn(Cc2ccccc2)cn1)NC(=O)C(Cc1ccc(O)cc1)NC(=O)C(CO)NC(=O)C(Cc1c[nH]c2ccccc12)NC(=O)C(Cc1cnc[nH]1)NC(=O)C1CCC(=O)N1 (centres undefined) | -43 | 6 | -8 | 0 | 0
CC(=O)c1cccc(NC(=O)C(C)OC(=O)c2ccc(Br)o2)c1 (centres undefined) | · | · | -4 | · | 1
CCc1ccccc1NC(=O)COC(=O)c1cccs1 | -1 | -5 | -4 | 0 | 0
O=C(c1ccc(Cl)cc1Cl)C1(n2cncn2)Oc2ccccc2C1O (centres undefined) | -16 | 55* | -2 | 0 | 0
CN(C)c1nc(Nc2ccc(F)cc2)nc(Oc2ccc(F)cc2)n1 | -37 | 2 | · | 0 | 0
Cc1nnc(NC(=O)c2ccc3c(c2)OCO3)s1 | -97 | -6 | · | 1 | -6
COc1ccc(-n2nc3c(N4CCC(C(=O)N5CCCCCC5)CC4)nnc(C)c3c2C)cc1 | -9 | 59* | 0 | 0 | 1
O=C(Nc1cccc(S(=O)(=O)N2CCOCC2)c1)c1cn(-c2ccccc2)nc1-c1ccc(F)cc1 | -16 | 57* | 14 | 0 | 0
Cc1ccc([N+](=O)[O-])cc1S(=O)(=O)Nc1ccc(OCC(=O)N2CCOCC2)cc1 | -25 | -2 | 0 | 0 | 1
CCCCOC(=O)Cn1c(=O)n(CC(=O)OCCCC)c2ccccc21 | 2 | 9 | -4 | 0 | 0
SMILES | KLF5 inhibitor | T cruzi inh | Beta apoptosis | HIF activator | Bfl-1 A1 inh
CCOC(=O)C(NC(C)=O)(N1CCOCC1)C(F)(F)F (centres undefined) | -5 | 4 | 1 | 49* | 0
COC(=O)c1c(NC(=O)CN2C(=O)NC3(CCC(C)CC3)C2=O)sc2c1CCC2 (centres undefined) | · | · | -6 | · | -1
Cc1onc(-c2c(F)cccc2Cl)c1C(=O)O/N=C(\N)c1ccc([N+](=O)[O-])o1 | -24 | 60* | 28 | 1 | 0
COc1ccccc1CCN=C(N)NS(=O)(=O)c1ccccc1F | -13 | -9 | 5 | 0 | 0
O=C(CN1C(=O)NC2(CCCCC2)C1=O)N1CCOCC1 | · | · | -1 | · | 3
O=C(c1ccccn1)N1CCCC(N2CCN(c3ccc(F)cc3)CC2)C1 (centres undefined) | -23 | -7 | -4 | 0 | 1
C=CCN(c1ccccc1)S(=O)(=O)c1cccc(C(=O)NC2CCN(Cc3ccccc3)CC2)c1 | · | 61* | 12 | 1 | 1
O=C(c1ccco1)N1CCN(Cc2cc(=O)oc3cc(O)ccc23)CC1 | · | · | 1 | · | 1
Cc1ccc(-c2csc(N(CCCN(C)C)C(=O)c3ccco3)n2)cc1 | -39 | 48 | -7 | 2 | 0
COCCCn1c(SCc2cccc(C(F)(F)F)c2)nc2cc(OC)c(OC)cc2c1=N | -21 | 58* | 7 | -1 | 0
COc1cc2c(cc1OC)C(c1cc(Br)ccc1F)N(C(=O)CCl)CC2 (centres undefined) | -8 | 65* | 7 | -18 | 0
CC1=NOC(=O)/C1=C\c1ccc(-c2cc(Cl)ccc2Cl)o1 | -8 | -36 | 101* | 0 | 3
Cc1[nH]n(-c2ccccc2)c(=O)c1N=Nc1ccc2c(c1)OCCO2 | 2 | 2 | 4 | ? | -1
COc1ccc(C(CC(=O)Nc2ccccc2OC)n2cccc2)cc1 (centres undefined) | 10 | 5 | 3 | 152* | 0
Cc1ccc(/C(C#N)=C\c2ccc(N3CCOCC3)o2)cc1 | -41 | 58* | 0 | 0 | 1
CCOC(=O)C1CCCN(Cc2ccc(-c3ccccc3)cc2)C1 (centres undefined) | -38 | 68* | 0 | -31 | 1
O=C(Nc1ccccc1)Nc1ccc2c(c1)CCC2 | -159 | 18 | -7 | 6 | -9
C/C(=N\Nc1nc2ccccc2s1)c1ccc(Br)s1 | -20 | 12 | 90* | 1 | 0
N/C(=N\OC(=O)c1ccc2c(c1)OCO2)c1cccc(Br)c1 | -12 | -5 | -9 | 4 | -5
O=C(Nc1nc(-c2ccccn2)cs1)c1cccc(-n2cnnn2)c1 | 9 | 63* | 76* | 20* | 0
CCOc1c(Cl)cc(CNc2ccc(N3CCCC3)cc2)cc1OC | 0 | 63* | · | 0 | ·
Cc1[nH]c2ccccc2c1SCc1nnc(SCc2ccc(Cl)cc2)n1C | -16 | 59* | -1 | -2 | 0

Screening results deposited in PubChem by several laboratories.
